Measured values published in ChEMBL document CHEMBL1143121, “Is adamantane a suitable substituent to pre-organize the acid orientation in E-selectin antagonists?” (Bioorg Med Chem, 2008).

Molecular target: T1, E-selectin (Homo sapiens) (UniProt P16581)
T1 sequence (whole entry): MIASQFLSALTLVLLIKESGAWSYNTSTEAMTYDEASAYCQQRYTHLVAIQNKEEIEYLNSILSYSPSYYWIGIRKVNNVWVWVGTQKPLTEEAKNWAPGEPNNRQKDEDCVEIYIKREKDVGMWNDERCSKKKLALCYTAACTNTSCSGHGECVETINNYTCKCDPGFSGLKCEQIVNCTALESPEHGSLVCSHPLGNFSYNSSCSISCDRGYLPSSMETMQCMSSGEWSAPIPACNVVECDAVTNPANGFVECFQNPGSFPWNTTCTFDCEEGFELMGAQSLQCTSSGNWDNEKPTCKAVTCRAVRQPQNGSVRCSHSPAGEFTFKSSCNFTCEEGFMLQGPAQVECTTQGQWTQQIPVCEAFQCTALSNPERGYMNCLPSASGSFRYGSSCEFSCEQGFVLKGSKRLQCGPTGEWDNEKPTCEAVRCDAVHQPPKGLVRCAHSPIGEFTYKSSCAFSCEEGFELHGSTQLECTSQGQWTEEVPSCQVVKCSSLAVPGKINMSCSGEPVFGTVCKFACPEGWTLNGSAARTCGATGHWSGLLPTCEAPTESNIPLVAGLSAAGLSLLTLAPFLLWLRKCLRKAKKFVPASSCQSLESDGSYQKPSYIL
Assay: Binding affinity to E-selectin relative to (2S,4S,5R,6R)-5-acetamido-2-((2R,3S,4S,5R,6R)-3,5-dihydroxy-2-(hydroxymethyl)-6-((1R,2R)-2-((2S,3S,4R,5S,6S)-3,4,5-trihydroxy-6-methyl-tetrahydro-2H-pyran-2-yloxy)cyclohexyloxy)-tetrahydro-2H-pyran-4-yloxy)-4-hydroxy-6-((1R,2R)-1,2,3-trihydroxypropyl)-tetrahydro-2H-pyran-2-carboxylic acid
Procedure, shortened: (§1)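 Competitive binding ELISA against E-selectin, run by a previously published procedure. A reference antagonist was included in the assay for relative comparison. The acid test compounds were purified by size exclusion chromatography to remove traces of polyanionic ion-exchange resin that could give false positives.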

| SMILES | Activity |
| --- | --- |
| C[C@@H]1O[C@@H](O[C@@H]2CCCC[C@H]2O[C@@H]2O[C@H](CO)[C@H](O)[C@H](O[C@@H](CC34CC5CC(CC(C5)C3)C4)C(=O)O)[C@H]2O)[C@@H](O)[C@H](O)[C@@H]1O | 0.32 |
| C[C@@H]1O[C@@H](O[C@@H]2CCCC[C@H]2O[C@@H]2O[C@H](CO)[C@H](O)[C@H](O[C@@H](Cc3ccccc3)C(=O)O)[C@H]2O)[C@@H](O)[C@H](O)[C@@H]1O | 0.6 |
| C[C@@H]1O[C@@H](O[C@@H]2CCCC[C@H]2O[C@@H]2O[C@H](CO)[C@H](O)[C@H](O[C@H](Cc3ccccc3)C(=O)O)[C@H]2O)[C@@H](O)[C@H](O)[C@@H]1O | > 10 |

Second part, the compound after the results:

| Activity | SMILES |
| --- | --- |
| > 10 | C[C@@H]1O[C@@H](O[C@@H]2CCCC[C@H]2O[C@@H]2O[C@H](CO)[C@H](O)[C@H](O[C@H](CC3CCCCC3)C(=O)O)[C@H]2O)[C@@H](O)[C@H](O)[C@@H]1O |
| > 10 | C[C@@H]1O[C@@H](O[C@@H]2CCCC[C@H]2O[C@@H]2O[C@H](CO)[C@H](O)[C@H](OCC(=O)O)[C@H]2O)[C@@H](O)[C@H](O)[C@@H]1O |
| > 10 | C[C@@H]1O[C@@H](O[C@@H]2CCCC[C@H]2O[C@@H]2O[C@H](CO)[C@H](O)[C@H](O[C@H](CC34CC5CC(CC(C5)C3)C4)C(=O)O)[C@H]2O)[C@@H](O)[C@H](O)[C@@H]1O |
| 2.4 | C[C@H](O[C@H]1[C@@H](O)[C@@H](CO)O[C@@H](O[C@@H]2CCCC[C@H]2O[C@@H]2O[C@@H](C)[C@@H](O)[C@@H](O)[C@@H]2O)[C@@H]1O)C(=O)O |
| 0.15 | C[C@@H]1O[C@@H](O[C@@H]2CCCC[C@H]2O[C@@H]2O[C@H](CO)[C@H](O)[C@H](O[C@@H](CC3CCCCC3)C(=O)O)[C@H]2O)[C@@H](O)[C@H](O)[C@@H]1O |
| > 10 | C[C@@H]1O[C@@H](O[C@@H]2CCCC[C@H]2O[C@@H]2O[C@H](CO)[C@H](O)[C@H](O[C@H](C)C(=O)O)[C@H]2O)[C@@H](O)[C@H](O)[C@@H]1O |

Molecular target: T2, E-selectin (Homo sapiens, UniProt P16581)
T2 sequence (P16581 whole entry): T1 sequence (whole entry)
Assay: Binding affinity to E-selectin
Procedure, shortened: as §1

| IC50 | SMILES |
| --- | --- |
| 1000 µM | CC(=O)N[C@@H]1[C@@H](O[C@@H]2O[C@@H](C)[C@@H](O)[C@@H](O)[C@@H]2O)[C@H](O[C@@H]2O[C@H](CO)[C@H](O)[C@H](O[C@]3(C(=O)O)C[C@H](O)[C@@H](NC(C)=O)[C@H]([C@H](O)[C@H](O)CO)O3)[C@H]2O)[C@@H](CO)O[C@H]1O |
| 600 µM | CC(=O)N[C@H]1[C@H]([C@H](O)[C@H](O)CO)O[C@@](O[C@H]2[C@@H](O)[C@@H](CO)O[C@@H](O[C@@H]3CCCC[C@H]3O[C@@H]3O[C@@H](C)[C@@H](O)[C@@H](O)[C@@H]3O)[C@@H]2O)(C(=O)O)C[C@@H]1O |
